Reference: ChEMBL document CHEMBL5705891, “Small-molecule kinase inhibitors provide insight into Mps1 cell cycle function” (Nat Chem Biol, 2010)
Blank lines part the entries; values can stand above or below the molecule they belong to. Calls of active or inactive are those of the source. No cut-off for these calls is given here.

Key:
[1] = tested on: UTRM10; assay: Upregulation of phosphorylated histone H3 level in UTRM10 cells (unknown origin) upto 1 uM by immunoblot analysis; assay type: functional, cell-based
[2] = target: Non-receptor tyrosine-protein kinase TNK1 (Homo sapiens, UniProt Q13470); assay: Binding affinity to TNK1 (unknown origin) assessed as dissociation constant by Ambit kinase binding assay
Chain of Non-receptor tyrosine-protein kinase TNK1 (Q13470 whole entry): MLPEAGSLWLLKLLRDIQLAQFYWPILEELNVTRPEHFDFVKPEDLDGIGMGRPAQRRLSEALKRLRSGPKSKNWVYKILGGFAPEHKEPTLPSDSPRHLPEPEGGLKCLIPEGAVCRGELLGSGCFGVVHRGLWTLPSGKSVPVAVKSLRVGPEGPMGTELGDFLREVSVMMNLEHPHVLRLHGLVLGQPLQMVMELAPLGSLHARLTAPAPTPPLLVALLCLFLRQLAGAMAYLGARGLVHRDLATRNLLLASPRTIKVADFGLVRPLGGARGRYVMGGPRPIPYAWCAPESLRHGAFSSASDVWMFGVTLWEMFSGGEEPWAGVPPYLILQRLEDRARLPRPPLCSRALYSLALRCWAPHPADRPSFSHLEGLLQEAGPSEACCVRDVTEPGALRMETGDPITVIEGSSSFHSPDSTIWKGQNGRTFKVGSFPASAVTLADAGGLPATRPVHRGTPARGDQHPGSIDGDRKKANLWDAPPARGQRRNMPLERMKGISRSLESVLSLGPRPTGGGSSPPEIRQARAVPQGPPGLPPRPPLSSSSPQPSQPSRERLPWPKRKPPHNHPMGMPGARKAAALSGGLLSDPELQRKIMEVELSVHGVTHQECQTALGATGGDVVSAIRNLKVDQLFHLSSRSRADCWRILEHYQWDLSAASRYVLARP

[3] = tested on: HCT-116; assay: Antiproliferative activity against human HCT-116 cells with p53-/- assessed as loss of clonal survival upto 10 uM incubated for 10 days by crystal violet staining based assay; assay type: functional, cell-based; details: time 10.0 day
Procedure, shortened: (§1)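 Colony outgrowth: cells plated at 200 cells per 60-mm dish, exposed to compound or DMSO vehicle and stained with crystal violet after 10 days. HCT116 grown in McCoy's 5A; A549 and HeLa in DMEM; hTERT-RPE1 in DMEM/F-12. All media had 10% FBS and penicillin/streptomycin, 37°C, 5% CO2. Quantified from 3 independent experiments, mean + SD, Student's t test.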

[4] = target: T1, Leukocyte tyrosine kinase receptor (Homo sapiens, UniProt P29376); assay: Binding affinity to LTK (unknown origin) assessed as dissociation constant by Ambit kinase binding assay
T1 sequence (P29376 whole entry): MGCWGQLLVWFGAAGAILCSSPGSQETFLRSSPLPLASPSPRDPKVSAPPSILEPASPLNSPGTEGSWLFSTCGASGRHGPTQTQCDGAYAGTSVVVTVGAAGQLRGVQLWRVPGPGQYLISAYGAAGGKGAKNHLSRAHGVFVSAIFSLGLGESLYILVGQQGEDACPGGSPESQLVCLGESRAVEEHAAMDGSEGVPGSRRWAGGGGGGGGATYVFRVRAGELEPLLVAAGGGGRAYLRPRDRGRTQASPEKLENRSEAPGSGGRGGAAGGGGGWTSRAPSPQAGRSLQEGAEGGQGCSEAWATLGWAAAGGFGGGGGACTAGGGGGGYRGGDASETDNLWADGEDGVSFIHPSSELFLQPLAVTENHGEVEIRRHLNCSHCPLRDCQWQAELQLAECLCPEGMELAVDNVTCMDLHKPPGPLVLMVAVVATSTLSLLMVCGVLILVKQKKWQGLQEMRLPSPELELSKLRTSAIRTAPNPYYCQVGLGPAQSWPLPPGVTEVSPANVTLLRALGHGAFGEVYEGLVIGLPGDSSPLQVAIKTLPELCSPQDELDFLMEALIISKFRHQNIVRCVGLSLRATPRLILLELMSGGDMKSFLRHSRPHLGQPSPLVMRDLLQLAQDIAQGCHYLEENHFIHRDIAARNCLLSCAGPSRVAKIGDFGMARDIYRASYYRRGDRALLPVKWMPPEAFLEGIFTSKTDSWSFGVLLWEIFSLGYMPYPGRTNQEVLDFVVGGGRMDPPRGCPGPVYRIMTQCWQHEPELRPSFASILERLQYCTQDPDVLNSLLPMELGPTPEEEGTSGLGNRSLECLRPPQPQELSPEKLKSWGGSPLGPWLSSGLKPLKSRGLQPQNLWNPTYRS

[5] = tested on: U2OS; assay: Induction of chromosome misalignment in human U2OS cells expressing histone H2B-GFP at 5 to 10 uM treated for 4 hrs followed by MG132 treatment for 30 to 60 mins and subsequent replacement of medium containing MG132 measured after 30 mins by immunofluoresence analysis; assay type: functional, cell-based; details: dose 5-10 µM, time 4.5-5 hrs
[6] = tested on: HCT-116; assay: Antiproliferative activity against human HCT-116 cells with p53-/- at 10 uM measured after 96 hrs in presence of Z-VAD-FMK by Syto60 staining based assay; assay type: functional, cell-based
[7] = target: Insulin receptor (Homo sapiens, UniProt P06213); assay: Binding affinity to INSR (unknown origin) assessed as dissociation constant by Ambit kinase binding assay
[8] = tested on: U2OS; assay: Induction of premature entry into anaphase in thymidine-treated human U2OS cells expressing H2B-GFP and Plk4 overexpression assessed as fragmentary divisions into multiple daughter cells measured for 30 mins by time lapse imaging analysis relative to control; assay type: functional, cell-based
Procedure, shortened: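 Doxycycline-inducible Plk4 U2OS cells expressing H2B-GFP were blocked with thymidine for 18 hrs and released into doxycycline (2 μg·ml⁻¹) for 10 hrs. A second 18-hr thymidine block followed, then release for 6 hrs before 5 μM inhibitor, with or without Plk4 induction. Cells were imaged by time-lapse at 37°C, 5% CO₂, timed from NEBD, and bipolar versus multipolar anaphases were scored. Values are mean ± SD of 3 independent experiments.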

[9] = tested on: HCT-116; assay: Cytotoxicity against human HCT-116 cells assessed as loss of clonal survival at 5 to 10 uM incubated for 10 days by crystal violet staining based assay; assay type: functional, cell-based; details: dose 5-10 µM, time 10.0 day; procedure, shortened: as §1
[10] = tested on: A549; assay: Antiproliferative activity against human A549 cells at 10 uM incubated for 4 days by Syto60 staining based assay; assay type: functional, cell-based; details: time 4.0 day
[11] = tested on: UTRM10; assay: Effect on centrosome overduplication in hydroxyurea-treated UTRM10 cells (unknown origin) at 10 to 25 uM incubated for 48 hrs by centrin staining based analysis; details: dose 10-25 µM
[12] = tested on: HeLa S3; assay: Effect on thymidine-treated human HeLa S3 cell populations after one cell doubling at 10 uM incubated for 4 hrs followed by thymidine release by immunofluorescence imaging analysis; assay type: functional, cell-based
[13] = target: MAP/microtubule affinity-regulating kinase 4 (Homo sapiens) (UniProt Q96L34); assay: Inhibition of MARK4 (unknown origin) assessed as residual enzyme activity at 10 uM by Ambit kinase binding assay relative to control
[14] = target: Myosin-IIIb (Homo sapiens) (UniProt Q8WXR4); assay: Inhibition of MYO3B (unknown origin) assessed as residual enzyme activity at 10 uM by Ambit kinase binding assay relative to control
[15] = target: Insulin receptor-related protein (Homo sapiens, UniProt P14616); assay: Binding affinity to INSRR (unknown origin) assessed as dissociation constant by Ambit kinase binding assay
Chain of Insulin receptor-related protein (P14616 27-742 limits assumed): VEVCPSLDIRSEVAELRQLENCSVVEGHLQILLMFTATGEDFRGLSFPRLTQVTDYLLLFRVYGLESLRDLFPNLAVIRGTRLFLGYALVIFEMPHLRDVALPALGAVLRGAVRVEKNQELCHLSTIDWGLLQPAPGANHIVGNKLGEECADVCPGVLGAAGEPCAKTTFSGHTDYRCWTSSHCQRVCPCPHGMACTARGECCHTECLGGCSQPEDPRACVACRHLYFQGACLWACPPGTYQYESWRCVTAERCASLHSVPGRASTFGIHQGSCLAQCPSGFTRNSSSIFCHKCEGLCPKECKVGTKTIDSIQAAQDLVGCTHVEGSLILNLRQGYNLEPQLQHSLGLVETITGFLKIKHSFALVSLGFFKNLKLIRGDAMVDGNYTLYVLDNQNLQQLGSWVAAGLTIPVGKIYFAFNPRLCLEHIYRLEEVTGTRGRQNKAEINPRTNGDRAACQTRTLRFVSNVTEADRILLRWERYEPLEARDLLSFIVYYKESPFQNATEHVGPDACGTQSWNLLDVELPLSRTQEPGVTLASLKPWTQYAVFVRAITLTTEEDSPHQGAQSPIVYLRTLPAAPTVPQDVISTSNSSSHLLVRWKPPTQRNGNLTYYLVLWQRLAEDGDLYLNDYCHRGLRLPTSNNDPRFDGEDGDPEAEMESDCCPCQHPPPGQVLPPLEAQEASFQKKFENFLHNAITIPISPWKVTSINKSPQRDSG
Chain of Insulin receptor-related protein (P14616 747-1297 limits assumed): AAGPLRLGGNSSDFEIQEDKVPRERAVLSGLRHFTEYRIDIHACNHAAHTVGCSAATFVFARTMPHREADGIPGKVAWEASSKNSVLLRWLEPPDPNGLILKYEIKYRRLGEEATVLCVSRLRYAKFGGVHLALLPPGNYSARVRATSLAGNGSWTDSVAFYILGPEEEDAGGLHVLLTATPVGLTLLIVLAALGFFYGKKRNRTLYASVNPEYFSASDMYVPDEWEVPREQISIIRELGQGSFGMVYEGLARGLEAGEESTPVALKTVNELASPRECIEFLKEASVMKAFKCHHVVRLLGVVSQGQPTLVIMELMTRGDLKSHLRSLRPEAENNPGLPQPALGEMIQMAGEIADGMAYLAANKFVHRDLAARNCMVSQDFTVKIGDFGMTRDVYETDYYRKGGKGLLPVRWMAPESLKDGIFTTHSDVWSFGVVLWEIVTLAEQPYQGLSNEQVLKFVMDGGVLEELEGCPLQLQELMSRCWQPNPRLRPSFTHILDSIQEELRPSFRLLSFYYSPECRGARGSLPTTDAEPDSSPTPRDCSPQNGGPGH

[16] = target: Aurora kinase B (Homo sapiens) (UniProt Q96GD4); assay: Inhibition of Aurora B activation in human U2OS cells by Western blot analysis; assay type: cell-based
Chain of Aurora kinase B (Homo sapiens) (Q96GD4 whole entry): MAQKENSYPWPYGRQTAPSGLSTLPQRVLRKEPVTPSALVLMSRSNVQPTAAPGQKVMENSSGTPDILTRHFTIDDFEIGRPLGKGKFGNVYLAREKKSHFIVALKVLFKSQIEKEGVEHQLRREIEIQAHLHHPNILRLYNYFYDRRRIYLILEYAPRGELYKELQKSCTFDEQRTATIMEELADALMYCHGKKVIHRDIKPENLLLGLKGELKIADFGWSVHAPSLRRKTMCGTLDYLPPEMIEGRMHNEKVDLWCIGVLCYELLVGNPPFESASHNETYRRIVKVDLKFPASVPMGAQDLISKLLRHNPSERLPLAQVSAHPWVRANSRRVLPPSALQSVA

[17] = tested on: U2OS; assay: Inhibition of anaphase delay in thymidine-treated human U2OS cells expressing H2B-GFP and Plk4 overexpression measured for 30 mins by time lapse imaging analysis; assay type: functional, cell-based
Procedure, shortened: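 U2OS H2B-GFP cells carrying doxycycline-inducible Plk4. Thymidine 18 h, release into doxycycline (2 μg·ml⁻¹) 10 h, second thymidine 18 h, release 6 h, then 5 μM inhibitor. Time-lapse imaging at 37°C, 5% CO₂ recorded time after NEBD to anaphase. Mean ± SD of 3 independent experiments; Student's t test.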

[18] = tested on: HCT-116; assay: Induction of accumulation of human HCT-116 cells with <2N DNA content at 10 uM incubated for 4 days by FACS analysis; assay type: functional, cell-based; details: time 4.0 day
Procedure, shortened: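 HCT116 cells were treated with 10 μM compound or DMSO vehicle for the indicated times up to 96 h, then DNA content was profiled by flow cytometry.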

[19] = target: Inhibitor of nuclear factor kappa-B kinase subunit epsilon (Homo sapiens) (UniProt Q14164); assay: Inhibition of IKK-epsilon (unknown origin) assessed as residual enzyme activity at 10 uM by Ambit kinase binding assay relative to control
[20] = target: Myosin light chain kinase family member 4 (Homo sapiens) (UniProt Q86YV6); assay: Inhibition of SgK085 (unknown origin) assessed as residual enzyme activity at 10 uM by Ambit kinase binding assay relative to control
[21] = target: Tyrosine-protein kinase Tec (Homo sapiens) (UniProt P42680); assay: Inhibition of TEC (unknown origin) assessed as residual enzyme activity at 10 uM by Ambit kinase binding assay relative to control
[22] = target: Bone morphogenetic protein receptor type-2 (Homo sapiens) (UniProt Q13873); assay: Inhibition of BMPR2 (unknown origin) assessed as residual enzyme activity at 10 uM by Ambit kinase binding assay relative to control
[23] = target: BMP-2-inducible protein kinase (Homo sapiens) (UniProt Q9NSY1); assay: Inhibition of BIKE (unknown origin) assessed as residual enzyme activity at 10 uM by Ambit kinase binding assay relative to control
Chain of BMP-2-inducible protein kinase (Homo sapiens) (Q9NSY1 whole entry, looked up): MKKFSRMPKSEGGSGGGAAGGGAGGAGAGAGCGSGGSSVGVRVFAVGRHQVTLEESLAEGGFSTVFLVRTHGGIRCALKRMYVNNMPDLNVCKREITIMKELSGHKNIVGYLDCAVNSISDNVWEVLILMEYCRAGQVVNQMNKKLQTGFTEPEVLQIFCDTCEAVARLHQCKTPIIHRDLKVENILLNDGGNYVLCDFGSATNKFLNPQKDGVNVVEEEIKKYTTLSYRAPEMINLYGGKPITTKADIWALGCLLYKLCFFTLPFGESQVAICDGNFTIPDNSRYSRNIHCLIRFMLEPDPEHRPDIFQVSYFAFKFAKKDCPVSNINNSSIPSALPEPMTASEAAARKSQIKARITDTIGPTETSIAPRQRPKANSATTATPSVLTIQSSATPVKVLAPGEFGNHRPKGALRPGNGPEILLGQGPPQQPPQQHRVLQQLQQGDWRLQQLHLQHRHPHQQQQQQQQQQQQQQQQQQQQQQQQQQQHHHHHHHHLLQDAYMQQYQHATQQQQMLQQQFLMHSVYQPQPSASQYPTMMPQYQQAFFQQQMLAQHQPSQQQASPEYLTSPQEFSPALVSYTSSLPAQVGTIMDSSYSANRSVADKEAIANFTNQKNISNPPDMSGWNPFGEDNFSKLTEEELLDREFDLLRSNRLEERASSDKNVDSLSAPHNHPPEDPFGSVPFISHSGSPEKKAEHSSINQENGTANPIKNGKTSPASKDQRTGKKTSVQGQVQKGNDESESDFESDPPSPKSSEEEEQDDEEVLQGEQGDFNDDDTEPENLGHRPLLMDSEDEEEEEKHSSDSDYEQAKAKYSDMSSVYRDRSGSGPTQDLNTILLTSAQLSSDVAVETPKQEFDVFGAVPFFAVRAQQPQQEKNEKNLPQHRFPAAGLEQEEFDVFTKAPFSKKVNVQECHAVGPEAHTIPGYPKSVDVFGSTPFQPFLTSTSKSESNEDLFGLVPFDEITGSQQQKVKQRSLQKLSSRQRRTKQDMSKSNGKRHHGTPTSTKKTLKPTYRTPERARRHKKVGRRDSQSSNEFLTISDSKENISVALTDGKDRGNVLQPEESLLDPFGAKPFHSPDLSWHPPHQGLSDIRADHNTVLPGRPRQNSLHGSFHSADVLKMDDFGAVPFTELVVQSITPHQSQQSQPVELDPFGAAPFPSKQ

[24] = target: SRSF protein kinase 3 (Homo sapiens) (UniProt Q9UPE1); assay: Inhibition of SRPK3 (unknown origin) assessed as residual enzyme activity at 10 uM by Ambit kinase binding assay relative to control
[25] = target: Death-associated protein kinase 1 (Homo sapiens) (UniProt P53355); assay: Inhibition of DAPK1 (unknown origin) assessed as residual enzyme activity at 10 uM by Ambit kinase binding assay relative to control
[26] = target: Serine/threonine-protein kinase 25 (Homo sapiens) (UniProt O00506); assay: Inhibition of YSK1 (unknown origin) assessed as residual enzyme activity at 10 uM by Ambit kinase binding assay relative to control
Chain of Serine/threonine-protein kinase 25 (Homo sapiens) (O00506 whole entry, looked up): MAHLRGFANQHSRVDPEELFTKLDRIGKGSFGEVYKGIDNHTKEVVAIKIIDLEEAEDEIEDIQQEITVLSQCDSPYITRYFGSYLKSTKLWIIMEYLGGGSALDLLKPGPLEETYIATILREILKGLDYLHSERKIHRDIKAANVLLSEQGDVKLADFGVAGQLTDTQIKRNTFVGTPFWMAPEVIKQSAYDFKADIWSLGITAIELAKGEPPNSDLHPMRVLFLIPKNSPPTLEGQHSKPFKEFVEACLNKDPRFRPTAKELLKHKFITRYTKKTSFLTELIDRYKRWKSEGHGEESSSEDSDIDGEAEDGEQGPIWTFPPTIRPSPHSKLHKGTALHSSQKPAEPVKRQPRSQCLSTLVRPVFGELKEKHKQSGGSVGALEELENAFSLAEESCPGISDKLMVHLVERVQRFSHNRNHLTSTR

[27] = target: Serine/threonine-protein kinase pim-3 (Homo sapiens) (UniProt Q86V86); assay: Inhibition of PIM3 (unknown origin) assessed as residual enzyme activity at 10 uM by Ambit kinase binding assay relative to control
[28] = target: T1, Leukocyte tyrosine kinase receptor; assay: Inhibition of LTK (unknown origin) assessed as residual enzyme activity at 10 uM by Ambit kinase binding assay relative to control

- Kd [2]: 2.6 µM
- Kd [4]: 0.029 µM
- Kd [7]: 0.47 µM
- Activity [13]: 1.2%
- Activity [14]: 28%
- Kd [15]: 1.2 µM
- inhibition [16]: Active
Compound: COc1cc(N2CCC(O)CC2)ccc1Nc1cc(Nc2ccccc2S(=O)(=O)C(C)C)c2cc[nH]c2n1
- Activity [1]: Active
- Activity [3]: Active
- Activity [5]: Active
- Activity [6]: Active
- Activity [8]: Active
- Activity [9]: Active
- Activity [10]: Active
- Activity [11]: inactive
- Activity [12]: inactive
- inhibition [17]: Active
- Activity [18]: Active

- Activity [19]: 12%
- Activity [20]: 0.25%
- Activity [21]: 28%
- Activity [22]: 15%
- Activity [23]: 0.6%
- Activity [24]: 32%
- Activity [26]: 28%
- Activity [27]: 14%
- Activity [28]: 32%
Compound: O=C1c2ccccc2-c2n[nH]c3cccc1c23
- Activity [25]: 1.4%
